# Compound activity (PubChem)
# An excerpt weighted towards active compounds, which were near 0.58% of everything screened.
# OXTR ag = agonists of human oxytocin receptor | P30559 | CHO-OTR cells, Fluo-8 calcium fluorescence; normalized: DMSO 0%, oxytocin 100% | activation, % at 3 µM | 320,000 tested, 0.32% active | AID 2435;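 active = activation above the mean of all tested compounds plus 3 SD, cutoff set per screening run, cut at about 20% in these data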;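 note: peak over basal fluorescence ratio from a 100 s FLIPR kinetic read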
# TRPML3 ag = human mucolipin-3 channel agonism. Q8TDD5. HEK293 TRPML3-YFP, Fluo-8 calcium fluorescence; 100% = the carbachol control signal. activation, % at 3 µM. 220,000 tested, 0.29% active. AID 1448;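 active = activation above its plate's cutoff, the mean activation of the plate's test wells plus 3 SD, cut at about 12% in these data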;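 note: 0% = DMSO only wells and 100% = carbachol wells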
# Target sequence (Q8TDD5 whole entry, looked up): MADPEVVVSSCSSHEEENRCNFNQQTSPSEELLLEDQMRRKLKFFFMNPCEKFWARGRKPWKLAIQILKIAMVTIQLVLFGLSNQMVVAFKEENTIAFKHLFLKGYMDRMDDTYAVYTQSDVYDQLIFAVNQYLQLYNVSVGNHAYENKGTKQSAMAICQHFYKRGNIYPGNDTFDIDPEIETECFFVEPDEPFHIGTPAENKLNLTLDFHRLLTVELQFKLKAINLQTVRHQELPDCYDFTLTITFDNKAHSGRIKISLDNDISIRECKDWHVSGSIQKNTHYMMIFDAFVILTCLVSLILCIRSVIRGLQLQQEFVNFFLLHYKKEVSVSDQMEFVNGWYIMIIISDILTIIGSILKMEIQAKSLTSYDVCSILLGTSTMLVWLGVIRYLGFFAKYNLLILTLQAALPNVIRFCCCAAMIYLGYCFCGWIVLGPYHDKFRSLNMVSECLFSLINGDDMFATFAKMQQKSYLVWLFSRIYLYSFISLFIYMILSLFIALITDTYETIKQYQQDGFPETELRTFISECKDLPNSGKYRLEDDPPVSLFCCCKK
#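 Material: HEK293 cells stably carrying human TRPML3-YFP; compound dosing: single dose, 3 µM final nominal compound, 0.3% DMSO final; incubation: 1-h 37 °C dye load, 5-s basal, 120-s post-compound reads; technique: Fluo-8 intracellular calcium fluorescence, excitation 470-495 nm, emission 515-575 nm; read-out basis: percent activation from peak-to-basal fluorescence ratio, scaled between DMSO and carbachol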
# OXTR potentiate = potentiators of human oxytocin receptor | P30559 | CHO-OTR cells, Fluo-8 calcium fluorescence, potentiator mode; 0% = oxytocin EC15, 100% = EC100 | activation, % at 3 µM | 320,000 tested, 0.061% active | AID 2445;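 active = activation above that plate's cutoff, the mean activation of tested compounds plus 3 SD, cut at about 6.6% in these data, passing the limit was not always enough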;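 note: 100% uses oxytocin at 75 nM as the full agonist control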
#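 Material: CHO-OTR cells, human receptor; compound dosing: single dose, 3.0 µM nominal final compound concentration; schedule: 6 min compound pre-incubation at room temperature, 100 s kinetic read; measured by: kinetic Fluo-8 calcium fluorescence; read-out basis: % activation vs EC15 and EC100 oxytocin; controls: EC15 oxytocin alone as 0%, 75 nM oxytocin as 100%; replicates: singlicate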
# V1R ag counter = counter-screen for oxytocin receptor agonists: human V1a receptor agonists. 320,000 tested, 0.25% active. activation, % at 3 µM. CHO-V1R cells, Fluo-8 calcium fluorescence, agonist mode; 0% DMSO, 100% 3 nM vasopressin. AID 2797;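 active = activation above the mean activation of all tested compounds plus 3 SD, per screening run, cut at about 20% in these data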;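 note: signal is peak over basal fluorescence ratio across a 100 second FLIPR read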
# zfTRPN1 agonist = activates the zebrafish TRPN1 channel; HEK293 zebrafish TRPN1-YFP, Fluo-8 calcium fluorescence; 100% = response to 87 µM carbachol; activation, % at 3 µM; 220,000 tested, 0.18% active; AID 1424;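 active = activation above its plate's cutoff, the mean activation of test wells on that plate plus 3 SD, cut at about 19% in these data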;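 note: 0% = DMSO alone and 100% = 87 µM carbachol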
#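 Material – zebrafish TRPN1-YFP in HEK293 cells · Doses – 3 µM single point · Schedule – dye 1 h 37 °C plus 30 min RT · Signal – Fluo-8 calcium fluorescence, excitation 470-495 nm, emission 515-575 nm · Read-out – % activation versus carbachol response · Control set – carbachol high, DMSO low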
# OXTR ag confirm = human OXTR agonism, confirmation; AID 434963; shares compounds with OXTR ag; CHO-OTR cells, Fluo-8 calcium fluorescence, agonist; activation, % at 3 µM; 390 tested, 20% active;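 active = mean activation above about 20% derived from the earlier single-dose screen, limit read from the data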;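 note: peak over minimum fluorescence ratio per well during a 100 second FLIPR read; 0% = DMSO alone and 100% = oxytocin high control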
# V1R ag counter 3x = activates V1a receptor in oxytocin agonist counter-screen | AID 434991 | CHO-V1R cells, Fluo-8 calcium fluorescence | shares compounds with OXTR ag | activation, % at 3 µM | 390 tested, 10% active;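 active = mean activation over triplicate exceeds the hit threshold set in the earlier primary screen, cut at about 20% in these data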;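 note: peak over basal fluorescence ratio within a 100 second read; 0% = DMSO alone and 100% = 3 nM vasopressin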
# Active calls of the source: *; . = no result given; ! = a repeat was not active.
SMILES,OXTR ag,TRPML3 ag,OXTR potentiate,V1R ag counter,zfTRPN1 agonist,OXTR ag confirm,V1R ag counter 3x
Cc1ccc(OCCNc2cc(N3CCN(CCO)CC3)ccc2[N+](=O)[O-])cc1C,22.7*,1.3,-10.2,12.8,6.2,4.4,0.8
Cc1ccc(NC(=O)CN(C)C(=O)CN2C(=O)NC(C)(c3ccccc3)C2=O)cc1 (stereo not given),-1.0,0.4,-5.4,0.0,-0.8,.,.
CCCCCCCCCCOC(=O)Cn1c(COc2cccc(C)c2)[n+](C)c2ccccc21,44.8*,.,-18.0,13.2,.,33.7*,23.0*
COc1ccc(OCC(O)CNCCOc2ccccc2OC)c(C(C)(C)C)c1 (stereo not given),22.4*,.,-8.6,10.4,.,6.9,2.0
CN1CCN(C(=S)c2ccc(OCC(=O)Nc3cccc(C(F)(F)F)c3)cc2)CC1,20.3*,2.3,-32.4,13.1,5.6,8.8,8.2
COc1ccc(/C=C/C(=O)NC(=S)NNC(=O)c2cccs2)cc1,26.4*,0.5,-35.1,16.9,1.1,5.9,8.5
Cc1cccc(CSC(=N)N)c1,-0.4,0.3,-9.9,1.8,0.6,.,.
CCOC(=O)c1cc(C)sc1NC(=O)CN1CCN(C(=O)c2ccco2)CC1,23.0*,.,-9.4,16.0,.,0.9,0.0
CC(Cc1ccccc1)C(=O)NCc1ccncc1 (stereo not given),8.6,0.9,-9.4,0.2,1.0,.,.
Cc1cc(Cl)ccc1OCC(=O)OCC(=O)N(CC(C)C)c1c(N)n(Cc2ccccc2)c(=O)[nH]c1=O,-0.4,.,-11.7,2.1,.,.,.
CC(c1ccccc1)N1CCC(CNC(=S)Nc2cccc(Cl)c2)C1 (stereo not given),22.0*,3.0,-16.3,16.5,1.7,17.7,8.3
CC(=O)c1c(C)[nH]c(C(=O)OCC(=O)Nc2ncc(Cl)c(C)c2Cl)c1C,1.6,1.2,-2.7,2.5,1.5,.,.
CC(=O)Nc1ccc(S(=O)(=O)Nc2nc3ccccc3nc2Cl)cc1,0.5,.,-4.3,0.0,.,.,.
Cn1c(=O)c(C(=O)NNC(=O)c2ccccc2F)c(O)c2ccccc21,20.5*,.,-10.8,5.6,.,11.7,9.7
C[C@H]1CC[C@H]2C(=O)N[C@H](Cc3ccccc3)C(=O)N2[C@@H]1c1ccccc1,30.1*,-0.1,-15.1,-0.2,1.0,4.6,-0.6
Cc1ccc(Oc2ccc(OCC(=O)OC3CCS(=O)(=O)C3)cc2)cc1 (stereo not given),24.9*,1.6,-16.1,16.4,2.8,1.8,6.5
CN1CCN(C(=O)c2ccc(N3CCCC3=O)cc2)CC1,0.3,0.8,0.0,0.0,-0.5,.,.
CC1=NN2C(=N)/C(=C\c3cc(C)n(Cc4ccccc4)c3C)C(=O)N=C2S1,21.8*,0.0,-19.5,8.3,2.0,4.0,8.4
Cc1cccc2sc(NC(=O)CCNS(=O)(=O)c3cccc4nonc34)nc12,20.1*,1.4,-11.7,13.1,3.5,3.8,3.4
COc1ccc(N2CCN(CCNC(=O)Nc3ccc(C)c(Cl)c3)CC2)cc1,18.4,.,-18.8,11.7,.,.,.
CCCCCCCCCCOC(=O)Cn1c(COc2ccccc2C)[n+](C)c2ccccc21,22.5*,.,-2.6,1.0,.,14.7,15.8
O=C(OCCN1C(=O)c2cccc3c(N4CCOCC4)ccc(c23)C1=O)c1cc(Cl)cc(Cl)c1,.,1.9,.,.,4.2,.,.
COc1cccc(-n2nnnc2SCC(=O)NCc2ccco2)c1,-2.1,-0.3,-17.1,-0.9,-1.0,.,.
Cc1cc(NS(=O)(=O)c2ccc(Nc3nc(-c4ccc(O)cc4)cs3)cc2)no1,-1.5,0.4,-1.5,0.3,0.2,.,.
Cc1ccc(Oc2ccc(NC(=O)Cn3ccsc3=N)cc2)cc1,23.0*,1.4,-29.3,9.2,1.1,12.4,2.7
SMILES,OXTR ag,TRPML3 ag,OXTR potentiate,V1R ag counter,zfTRPN1 agonist,OXTR ag confirm,V1R ag counter 3x
COC(=O)C1CCN(C(=O)c2cc(S(=O)(=O)N3CCCCC3)ccc2Cl)CC1,0.4,.,-2.2,-0.2,.,.,.
O=C(O)c1ccc(N/N=C/c2cn(Cc3ccc(F)cc3)c3ccccc23)cc1,20.7*,-0.8,-17.0,20.0,1.5,10.4,6.5
CC(=O)Nc1ccc(OCC(O)Cn2c3ccccc3c3ccccc32)c(C)c1 (stereo not given),22.3*,1.7,-12.5,13.3,4.8,9.4,8.0
Cc1c(C(=O)N2c3ccccc3CC2C)oc2ccccc12 (stereo not given),-1.1,.,-5.5,-0.5,.,.,.
COc1ccc(CN(C)c2ccc(S(=O)(=O)N3CCN(C)CC3)cc2[N+](=O)[O-])cc1OC,26.4*,.,-12.0,10.9,.,14.6,12.0
Cc1cc(/C=C2\C(=N)N3C(SCc4ccccc4)=NSC3=NC2=O)c(C)n1Cc1ccccc1,0.2,0.6,-6.6,-0.3,-0.2,.,.
CC1C/C(=C/c2ccco2)C(=O)/C(=C/c2ccco2)C1 (stereo not given),24.3*,0.2,-7.5,5.7,0.4,6.2,5.3
CCOC(=O)C1CCN(S(=O)(=O)c2ccc(C)cc2)CC1,-0.4,0.3,-9.4,0.1,-0.3,.,.
Cc1ccc(C)c(OCCn2cc(/C=C(/C#N)C(=O)NCC3CCCO3)c3ccccc32)c1 (stereo not given),2.0,0.1,5.9,0.1,-0.1,.,.
O=C1C(Cl)=C(NC2CCCCC2)C(=O)N1Cc1ccccc1,-3.1,1.0,-15.8,-0.3,-1.2,.,.
COC1=CC(=Cc2c(N)n3nc(CC(=O)N4CCOCC4)sc3nc2=O)C=C(OC)C1=O,20.5*,.,-0.2,7.9,.,55.2*,96.9*
Brc1ccc(CN2CCN(Cc3c[nH]c4ccccc34)CC2)cc1,19.9*,.,-18.4,6.7,.,8.2,4.0
COc1cc(C(=O)NCc2cccnc2)ccc1OCC(=O)Nc1cccc(C(F)(F)F)c1,23.2*,.,-7.9,17.7,.,6.8,7.6
Fc1ccc([C@@H]2CCNC[C@H]2COc2ccc3c(c2)OCO3)cc1,23.2*!,0.5,-10.0,12.6,0.1,11.4,7.2
CCOC(=O)NC(NCc1cccc(C(F)(F)F)c1)(C(F)(F)F)C(F)(F)F,24.9*,0.5,-9.7,0.2,1.1,-0.8,-0.3
Cc1[nH][nH]c(=O)c1C(c1ccc(-c2ccc(Cl)c(C(=O)O)c2)o1)c1c(C)[nH][nH]c1=O,.,0.4,.,.,0.2,.,.
CCOc1c(OC(C)=O)ccc(/C=C/c2ccc3cccc(OC(C)=O)c3n2)c1[N+](=O)[O-],-0.2,0.2,-8.6,-0.1,0.1,.,.
O=C(Oc1ccc(-c2cn3c(n2)SCC3)cc1)c1ccccc1,26.8*,2.5,-11.6,13.2,10.9,9.2,8.0
CCOc1ccc(C(C(=O)NC2CCCC2)N(Cc2ccccc2)C(=O)c2nsc(Cl)c2Cl)cc1 (stereo not given),-0.6,0.9,-7.0,2.4,0.2,.,.
O=C(CCCn1c(=O)c2ccccc2n(CC(=O)NCc2ccco2)c1=O)NCc1ccco1,-0.2,0.7,-13.8,0.7,0.4,.,.
